One block for each molecule: values may come before it.
Key:
[1] = test system: skin allograft (BALB/c donor); test: Skin allograft rejection under tacrolimus immunosuppression; format: in vivo, C57BL/6 mice; conditions: 2 mg/kg I.P.; treated PODs 7, 12 n = 6; untreated POD 7 n = 8
Procedure, shortened: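 Allograft recipients received tacrolimus 2 mg/kg i.p. or saline daily from POD −1 to POD 7, plus doses on PODs 9 and 11. FITC-labelled nanosensors (10 nmol by peptide) were given before transplant (POD −4) and on PODs 7 and 12, followed by 90-min urine collection. Urinary FITC was bead-purified with anti-FITC, converted to percent injected dose, and expressed as fold over pre-transplant; unpaired two-sided t-test.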

GzmB [2] = molecular target: T1, GzmB (Mus musculus, UniProt P04187); test: In vivo GzmB activity imaging with NIR activatable probe; design: species or system C57BL/6 mice; conditions: 10 nmol by peptide, organs excised at 24 hours
T1 sequence (P04187 21-247): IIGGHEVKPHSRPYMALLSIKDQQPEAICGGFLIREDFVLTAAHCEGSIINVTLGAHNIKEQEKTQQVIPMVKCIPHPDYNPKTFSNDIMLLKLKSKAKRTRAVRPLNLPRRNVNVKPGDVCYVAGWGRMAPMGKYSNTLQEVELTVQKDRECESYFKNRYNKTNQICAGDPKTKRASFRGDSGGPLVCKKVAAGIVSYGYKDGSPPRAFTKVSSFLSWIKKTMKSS

Immunogenicity study = format: in vivo, C57BL/6 mice; conditions: 10 nmol I.P., with or without complete Freund's adjuvant, total serum IgG, n = 3
Procedure, shortened: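 On day 0, C57BL/6 mice received a single i.p. dose in one of five arms: free GzmB substrate peptide (10 nmol), nanosensors (10 nmol by peptide), nanosensors plus complete Freund's adjuvant, chicken ovalbumin (100 μg) plus CFA, or saline. Serum came from retro-orbital blood, was spun at 3,500 G for 5 min and stored at −80°C. Total IgG was then quantified by immunoassay.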

[3] = test system: skin allograft and isograft; format: in vivo, C57BL/6 mice; conditions: POD 7 (peak), i.v., surface-labeled, mice with both grafts, n = 5
GzmB [4] = molecular target: T1, GzmB; test: Tracking of cleaved fragments after in vivo GzmB cleavage; design: species or system C57BL/6 mice; conditions: POD 7, VT750-labelled, 10 nmol by peptides, 90 minutes post administration, tissue homogenates
[5] = Clearance of residual urine fluorescence after a single injection; format: in vivo, mice; conditions: n = 3
[6] = test system: GzmB activity in skin allograft; test: Urinary prediction of acute rejection in skin graft mice; format: in vivo, C57BL/6 mice; conditions: FITC-labelled, 10 nmol by peptides, urine collected for 90 minutes, n = 6
Procedure, shortened: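 This was a paired design in C57BL/6 recipients of BALB/c tail-skin grafts. FITC-labelled nanosensors (10 nmol by peptide) were dosed at POD −4 and at post-transplant days, and mice voided over plates for 90 min. Urinary FITC was captured on anti-FITC magnetic beads and quantified against a free-FITC ladder. Values were volume-normalised to percent injected dose, scaled to pre-transplant mean and variance; one-way ANOVA with Dunnett post-test.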

murine Granzyme B = molecular target: T2, murine Granzyme B (Mus musculus, UniProt P04187); test: In vitro protease cleavage assay of nanosensors with recombinant GzmB; format: biochemical
T2 sequence (P04187 21-247): T1 sequence (P04187 21-247)
Procedure, shortened: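 Candidate GzmB substrates (6–12-mer, Ile at P4, Asp at P1) were conjugated to iron-oxide nanoparticles. They were incubated with recombinant GzmB in PBS + 1% BSA at 37 °C with fluorescence monitoring. Fluorescence traces were fitted to compare initial cleavage velocities.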

[7] = test system: membrane attack complex (MAC); test: ELISA of membrane attack complex; design: species or system human; conditions: serum samples, MicroVue CH50 Eq EIA, after 1 hour, n = 3
Procedure, shortened: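 Human control serum was mixed with activity nanosensors, and complement was triggered with heat-aggregated gamma globulin. Fluorescence was read for 1 h, then supernatants were assayed for membrane attack complex by CH50-equivalent EIA, which is proportional to CH50 U. Data are means ± s.e.m., n = 3, compared by one-way ANOVA with Tukey post-test.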

Molecule: C=CC[C@@H]1/C=C(\C)C[C@H](C)C[C@H](OC)[C@H]2O[C@@](O)(C(=O)C(=O)N3CCCC[C@H]3C(=O)O[C@H](/C(C)=C/[C@@H]3CC[C@@H](O)[C@H](OC)C3)[C@H](C)[C@@H](O)CC1=O)[C@H](C)C[C@@H]2OC [Tacrolimus]
nanosensor urine signals of treated versus untreated allograft mice [1]: blunted compared to untreated mice

Molecule: kGGsIEFDSGGGs{PRA}c [activatable probe]
probe activation in tissues, allograft versus isograft mice (GzmB [2]): significantly increased in allograft skin but statistically equivalent in all major organs

activation (fluorescence) in samples that contained recombinant GzmB (murine Granzyme B; saline, plasma or serum samples spiked with GzmB, 6 nM by NP, 300 nM by peptide, 37 °C, 60 minutes): markedly activated
Molecule: (FITC)AIEFDSGc [activity nanosensors]
induction of neutralizing antibodies (Immunogenicity study): do not induce neutralizing antibodies | signal increase in skin allograft over skin isograft [3]: 4 fold | fluorescence in kidneys, allograft compared to isograft mice (GzmB [4]): 3 fold | time to full clearance of residual urinary fluorescence [5]: ≤ 2 days | post-graft urine signals from allograft recipients versus pre-graft baseline [6]: significantly elevated as early as POD 5 | MAC formation (complement activation by a foreign surface) [7]: no elevation in MAC formation

Molecule: AIEFD|SG
initial cleavage velocity by recombinant GzmB (murine Granzyme B; library of 13 candidate substrates conjugated to IONPs, n = 4): highest initial cleavage velocity

— article PMC6452901 (Nature biomedical engineering, 2019)
